Test results from ChEMBL document CHEMBL4400568, “The design of 1,4-naphthoquinone derivatives and mechanisms underlying apoptosis induction through ROS-dependent MAPK/Akt/STAT3 pathways in human lung cancer cells” (Bioorg Med Chem, 2019).
The source made the active and inactive calls. No cut-off for these calls is given here.

Legend:
[1] = Cytotoxicity against human QSG7701 cells assessed as reduction in cell viability after 24 hrs by MTT assay; assay type: cell-based
Summary of the method: (§1)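 Log-phase cells seeded at 1 × 10⁴ per well. Lung cancer lines (A549, NCI-H23, NCI-H460) and normal lines (IMR-90, QSG-7701, HEK-293A) each exposed to 1, 3, 10, 30 and 100 μM for 24 h. MTT (5 mg/mL stock) added for 2 h at 37°C, formazan dissolved in DMSO, absorbance read at 490 nm. Three independent experiments, mean ± SD.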

[2] = Cytotoxicity against HEK293A cells assessed as reduction in cell viability after 24 hrs by MTT assay; assay type: cell-based; details: human, hek293-a; summary of the method: as §1
[3] = tested on: IMR-90; experiment: Cytotoxicity against human IMR90 cells assessed as reduction in cell viability after 24 hrs by MTT assay; assay type: cell-based; details: imr-90, 24 h; summary of the method: as §1
[4] = tested on: A549; experiment: Induction of apoptosis in human A549 cells assessed as early apoptotic cells at 3 uM after 3 hrs by Annexin V-FITC/propidium iodide staining-based flow cytometric analysis (reference value: 2.73%); assay type: functional
[5] = tested on: A549; experiment: Induction of apoptosis in human A549 cells assessed as late apoptotic cells at 3 uM after 12 hrs by Annexin V-FITC/propidium iodide staining-based flow cytometric analysis (reference value: 4.52%); assay type: functional
[6] = tested on: A549; experiment: Induction of apoptosis in human A549 cells assessed as early apoptotic cells at 3 uM after 12 hrs by Annexin V-FITC/propidium iodide staining-based flow cytometric analysis (reference value: 2.73%); assay type: functional
[7] = tested on: A549; experiment: Induction of apoptosis in human A549 cells assessed as late apoptotic cells at 3 uM after 24 hrs by Annexin V-FITC/propidium iodide staining-based flow cytometric analysis (reference value: 4.52%); assay type: functional
[8] = tested on: A549; experiment: Induction of apoptosis in human A549 cells assessed as late apoptotic cells at 3 uM after 3 hrs by Annexin V-FITC/propidium iodide staining-based flow cytometric analysis (reference value: 4.52%); assay type: functional
[9] = tested on: A549; experiment: Induction of apoptosis in human A549 cells assessed as early apoptotic cells at 3 uM after 6 hrs by Annexin V-FITC/propidium iodide staining-based flow cytometric analysis (reference value: 2.73%); assay type: functional
[10] = tested on: A549; experiment: Induction of apoptosis in human A549 cells assessed as early apoptotic cells at 3 uM after 24 hrs by Annexin V-FITC/propidium iodide staining-based flow cytometric analysis (reference value: 2.73%); assay type: functional
[11] = tested on: A549; experiment: Induction of apoptosis in human A549 cells assessed as late apoptotic cells at 3 uM after 6 hrs by Annexin V-FITC/propidium iodide staining-based flow cytometric analysis (reference value: 4.52%); assay type: functional
[12] = tested on: NCI-H460; experiment: Cytotoxicity against human NCI-H460 cells assessed as reduction in cell viability after 24 hrs by MTT assay; assay type: functional, cell-based; summary of the method: as §1
[13] = tested on: NCI-H23; experiment: Cytotoxicity against human NCI-H23 cells assessed as reduction in cell viability after 24 hrs by MTT assay; assay type: functional, cell-based; summary of the method: as §1

**Q.** Which Activity [1] does the source give for O=c1[nH]cc(F)c(=O)[nH]1 [FLUOROURACIL] here?
**A.** Toxic

**Q.** What about the Activity [2] of the same compound?
**A.** Toxic

**Q.** What about the Activity [3] of the same compound?
**A.** Toxic

**Q.** What about the Activity [4] of the same compound?
**A.** 7.91%

**Q.** And the Activity [5]?
**A.** 5.83%

**Q.** What about the Activity [6] of the same compound?
**A.** 13.87%

**Q.** And the Activity [7]?
**A.** 4.22%

**Q.** What about the Activity [8] of the same compound?
**A.** 4.75%

**Q.** And the Activity [9]?
**A.** 10.68%

**Q.** And the Activity [10]?
**A.** 23.86%

**Q.** And the Activity [11]?
**A.** 4.6%

**Q.** What about the Activity [12] of the same compound?
**A.** Active

**Q.** What about the Activity [13] of the same compound?
**A.** Active
